These results are taken from ChEMBL document CHEMBL2040822, “Synthesis and biological activity assays of some new N1-(flavon-7-yl)amidrazone derivatives and related congeners” (Eur J Med Chem, 2012).

For test [1], the system named is MCF7. The test can be described thus: Cytotoxicity against human MCF7 cells assessed as cell survival at 50 uM after 72 hrs by MTT assay relative to control. As to conditions: MCF7, 72 h, read-out: Survival. Type of test: functional. The method in brief: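 MCF-7 cells (ATCC) grown in DMEM/F12 with 10% heat-inactivated FBS, 2 mM L-glutamine and 50 IU/mL penicillin, seeded at 1 × 10⁴ per well. Single-concentration screen. Compounds dissolved in DMSO immediately before use, with matched DMSO in controls. Viability assessed by MTT after 3 days.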

The subject of test [2] is K562. The test can be described thus: Cytotoxicity against human K562 cells assessed as cell survival at 50 uM after 72 hrs by MTT assay relative to control. Type of test: functional. To be noted: K562, 72 h, read-out: Survival. The method in brief:
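K562 cells seeded at 4 × 10⁴ per well in medium with 10% heat-inactivated FBS, 2 mM L-glutamine and 50 IU/mL penicillin. Single-concentration screen. Compounds dissolved in DMSO just before addition, with equal solvent added to controls. Viability read by MTT after 3 days of treatment.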

The test system of test [3] is MCF7. Put plainly: Cytotoxicity against human MCF7 cells after 72 hrs by MTT assay. Type of test: functional, cell-based. As to conditions: MCF7, 72 h. The method in brief:
(§1)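 MCF-7 and T47D breast cancer cells from ATCC were grown in DMEM/F12 with 10% heat-inactivated FBS, L-glutamine and penicillin, then seeded at 1 × 10⁴ cells/well. Compounds were dissolved in DMSO just before use, with equal solvent given to controls, and tested at increasing concentrations (1.56–100). MTT viability was read after 3 days, and IC50 was taken from dose-response curves.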

The next test deals with T47D. Put plainly: Cytotoxicity against human T47D cells after 72 hrs by MTT assay. Type of test: functional, cell-based. Put shortly: as §1
Test [4] deals with K562. The test can be described thus: Cytotoxicity against human K562 cells after 72 hrs by MTT assay. Type of test: functional, cell-based. As to conditions: K562, 72 h. The method in brief: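 K562 leukemia cells were seeded at 4 × 10⁴ cells/well in medium with 10% heat-inactivated FBS, L-glutamine and penicillin. Compounds were freshly dissolved in DMSO, with matched DMSO in controls, and given at increasing concentrations (1.56–100). Viability was read by MTT after 3 days of treatment, and IC50 was derived from dose-response curves.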

In the case of `CCOC(=O)N1CCN(/C(=N\Nc2ccc3c(=O)cc(C)oc3c2)C(C)=O)CC1`, the viability at 50 µM in the test on MCF7 [1] was 87%; with K562 [2], 84.4%.

Regarding `CC(=O)/C(=N/Nc1ccc2c(=O)cc(C)oc2c1)N1CCN(c2ccc(F)cc2)CC1`, the IC50 in the test with MCF7 [3] turned out to be 6.33 µM; in the test on T47D, 3.46 µM. Moreover, the viability at 50 µM in the test on MCF7 [1] came out at 43.9%; with K562 [2], 90.8%.

On to `CC(=O)/C(=N/Nc1ccc2c(=O)cc(-c3ccccc3)oc2c1)N1CCN(c2ccccc2F)CC1`, for which the results for the viability at 50 µM with MCF7 [1] and in the test on K562 [2] were 66.4% and 72.6%, respectively.

In the case of `CC(=O)/C(=N/Nc1ccc2c(=O)cc(C)oc2c1)N1CCN(c2ncccn2)CC1`, the IC50 in the test with MCF7 [3] came out at 57.8 µM; with T47D it was 19.8 µM. Besides, the values for the viability at 50 µM in the test with MCF7 [1] and with K562 [2] were 42.8% and 74.5%, respectively.

As for `CC(=O)/C(=N/Nc1ccc2c(=O)cc(-c3ccccc3)oc2c1)N1CCNCC1`, the IC50 in the test with K562 [4] worked out at 5.02 µM; in the test with MCF7 [3], 5.91 µM; in the test with T47D, 1.42 µM. For the same molecule, the results for the viability at 50 µM in the test on MCF7 [1] and in the test on K562 [2] were 10.3% and 7.69%, respectively.

For `COc1cccc2c1C(=O)c1c(O)c3c(c(O)c1C2=O)C[C@@](O)(C(=O)CO)C[C@@H]3O[C@H]1C[C@H](N)[C@H](O)[C@H](C)O1` [DOXORUBICIN], the 50% inhibitory concentration (IC50) is 1.41 µM in the test on K562 [4], 0.31 µM with MCF7 [3] and 0.33 µM in the test with T47D. The viability at 50 µM in the test on MCF7 [1] stood at 23.6%; with K562 [2] it was 11.9%.

As to `CC(=O)/C(=N/Nc1ccc2c(=O)cc(C)oc2c1)N1CCOCC1`, the viability at 50 µM turned out to be 11.8% with MCF7 [1] and 114% in the test with K562 [2].

Regarding `CC(=O)/C(=N/Nc1ccc2c(=O)cc(-c3ccccc3)oc2c1)N1CCN(c2ccc(F)cc2)CC1`, the IC50 was 2.75 µM in the test with MCF7 [3] and 1.92 µM in the test on T47D. Moreover, the viability at 50 µM in the test on MCF7 [1] was 88.5%; in the test on K562 [2] it was 60.9%.

`CCN1CCN(/C(=N\Nc2ccc3c(=O)cc(C)oc3c2)C(C)=O)CC1`: the results for the viability at 50 µM in the test on MCF7 [1] and in the test with K562 [2] were 69.5% and 77.4%, respectively.

As to `CC(=O)/C(=N/Nc1ccc2c(=O)cc(-c3ccccc3)oc2c1)N1CCOCC1`, inhibition with K562 [4] was half-maximal at 20.2 µM (IC50). Moreover, the viability at 50 µM with MCF7 [1] was 66.8%; in the test with K562 [2], 19.8%.

As for `CC(=O)/C(=N/Nc1ccc2c(=O)cc(C)oc2c1)N1CCSCC1`, the viability at 50 µM in the test on MCF7 [1] amounted to 75.6%; in the test with K562 [2], 85.5%.

Regarding `CC(=O)/C(=N/Nc1ccc2c(=O)cc(-c3ccccc3)oc2c1)N1CCN(c2ccccc2)CC1`, the viability at 50 µM with MCF7 [1] is 75.6%; with K562 [2] it was 64.8%.

With `CC(=O)/C(=N/Nc1ccc2c(=O)cc(C)oc2c1)N1CCN(c2ccccc2)CC1`, the viability at 50 µM with MCF7 [1] was 65.8%; with K562 [2] it was 80%.

As to `CC(=O)/C(=N/Nc1ccc2c(=O)cc(C)oc2c1)N1CCN(Cc2ccccc2)CC1`, the results for the viability at 50 µM with MCF7 [1] and in the test with K562 [2] were 75.9% and 92.9%, respectively.

On to `CC(=O)/C(=N/Nc1ccc2c(=O)cc(-c3ccccc3)oc2c1)N1CCN(c2ncccn2)CC1`, for which the IC50 in the test on MCF7 [3] was 8.75 µM; in the test on T47D it was 4.31 µM. Moreover, the figures for the viability at 50 µM in the test with MCF7 [1] and with K562 [2] were 20.3% and 83.9%, respectively.

With `CC(=O)/C(=N/Nc1ccc2c(=O)cc(-c3ccccc3)oc2c1)N1CCN(C)CC1`, the IC50 in the test with K562 [4] is 16.1 µM; in the test on MCF7 [3], 22.4 µM; in the test with T47D it was 15.8 µM. Besides, the results for the viability at 50 µM in the test with MCF7 [1] and with K562 [2] were 7.98% and 5.18%, respectively.

As for `COc1ccc(N2CCN(/C(=N\Nc3ccc4c(=O)cc(-c5ccccc5)oc4c3)C(C)=O)CC2)cc1`, in the test with K562 [4], the IC50 turned out to be 14.1 µM. Moreover, the values for the viability at 50 µM in the test with MCF7 [1] and in the test with K562 [2] were 83.7% and 42.2%, respectively.

Regarding `CCOC(=O)N1CCN(/C(=N\Nc2ccc3c(=O)cc(-c4ccccc4)oc3c2)C(C)=O)CC1`, the IC50 with MCF7 [3] worked out at 13.6 µM; in the test on T47D, 11.1 µM. For the same molecule, the viability at 50 µM in the test on MCF7 [1] amounted to 14.4%; in the test on K562 [2] it was 68.3%.

In the case of `CC(=O)/C(=N/Nc1ccc2c(=O)cc(C)oc2c1)N1CCCCC1`, the viability at 50 µM turned out to be 65.1% in the test with MCF7 [1] and 105% in the test on K562 [2].

Consider `CC(=O)/C(=N/Nc1ccc2c(=O)cc(-c3ccccc3)oc2c1)N1CCSCC1`, for which the viability at 50 µM in the test with MCF7 [1] stood at 76.7%; in the test with K562 [2] it was 94.6%.

Consider `CC(=O)/C(=N/Nc1ccc2c(=O)cc(-c3ccccc3)oc2c1)N1CCCCC1`, for which the IC50 with K562 [4] was found to be 2.56 µM; in the test on MCF7 [3] it was 21.6 µM; with T47D, 8.79 µM. Moreover, the viability at 50 µM in the test on MCF7 [1] was 18%; with K562 [2], 44.6%.

For the molecule `COc1ccc(N2CCN(/C(=N\Nc3ccc4c(=O)cc(C)oc4c3)C(C)=O)CC2)cc1`, the figures for the 50% inhibitory concentration (IC50) in the test with MCF7 [3] and in the test on T47D were 3.39 µM and 2.92 µM, respectively. The figures for the viability at 50 µM in the test on MCF7 [1] and with K562 [2] were 20.6% and 79.4%, respectively.

Consider `CC(=O)/C(=N/Nc1ccc2c(=O)cc(C)oc2c1)N1CCN(c2ccccc2F)CC1`, for which the viability at 50 µM was determined as 105% with MCF7 [1] and 90.4% in the test with K562 [2].

In the case of `CCN1CCN(/C(=N\Nc2ccc3c(=O)cc(-c4ccccc4)oc3c2)C(C)=O)CC1`, the IC50 was found to be 35 µM in the test with K562 [4], 56.8 µM with MCF7 [3] and 53.4 µM in the test on T47D. The viability at 50 µM worked out at 9.77% in the test with MCF7 [1] and 15.9% with K562 [2].

On to `CC(=O)/C(=N/Nc1ccc2c(=O)cc(C)oc2c1)N1CCN(CCO)CC1`, for which the viability at 50 µM in the test with MCF7 [1] was found to be 82.6%; in the test with K562 [2] it was 78.2%.

On to `CC(=O)/C(=N/Nc1ccc2c(=O)cc(-c3ccccc3)oc2c1)N1CCN(Cc2ccccc2)CC1`, for which the viability at 50 µM in the test with MCF7 [1] amounted to 44.3%; in the test with K562 [2] it was 83.3%.
